Values after ≈ are worked out from the molar mass of the structure shown.
What was measured:
Assay type in all cases: functional
[1] = system: Candida albicans; test: In vitro antifungal activity against 40 strains of Candida albicans at pH 5.8
Method in brief: (§1)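 Broth serial-dilution MIC against 40 clinical C. albicans isolates from hospitalized patients, grown in Sabouraud broth at pH 7.2 or 5.8. Cells were pre-grown 18 h at 37 °C, inoculated at 10³/mL, and read at 24 h, 37 °C. Doubling dilutions ran 0.25–256 μg/mL from a DMSO/water solution. MIC was the lowest concentration with no visible growth against a DMSO/water blank.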

[2] = system: Candida albicans; test: In vitro antifungal activity against 40 strains of Candida albicans at pH 5.8; (percent of resistant species at 256 ug/mL)
Method in brief: (§2)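 Broth serial-dilution test in Sabouraud broth at pH 7.2 or 5.8, against 40 fresh clinical C. albicans isolates from hospitalized patients. Inocula were 10³/mL, pre-grown 18 h at 37 °C in Sabouraud dextrose broth. Compound from a DMSO/water stock was twofold-diluted over 0.25–256 µg/mL. Visible growth was read at 24 h, 37 °C.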

[3] = system: Candida albicans; test: In vitro antifungal activity against 40 strains of Candida albicans at pH 5.8; (range is from 4 to 64); method in brief: as §1
[4] = system: Candida albicans; test: IIn vitro antifungal activity against 40 strains of Candida albicans at pH 7.2; minimum inhibitory concentration (range is from 2 to 128); method in brief: as §1
[5] = system: Candida; test: Tested in vitro for antifungal activity against Candida species. at pH 5.8 (value ranges from 16 to 128)
Method in brief: (§3)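 Liquid serial-dilution MIC against 3 freshly isolated clinical Candida strains (two C. glabrata, one C. krusei) in Sabouraud broth at pH 7.2 or 5.8. Inoculum was 10³/mL after 18 h pre-culture at 37 °C, read at 24 h, 37 °C. Range was 0.25–256 μg/mL. Endpoint was no visible growth versus a DMSO/water blank.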

[6] = system: Candida; test: Tested In vitro for antifungal activity against Candida species. at pH 7.2; method in brief: as §3
[7] = system: Candida; test: Tested In vitro for antifungal activity against Candida species. at pH 7.2; (range is from 8 to 256); method in brief: as §3
[8] = target: Lanosterol 14-alpha demethylase (Candida albicans (strain SC5314 / ATCC MYA-2876) (Yeast), UniProt P10613); test: Anticandida activity- (MIC90 compound) / (MIC90 bifonazole)
[9] = system: Candida albicans; test: In vitro antifungal activity against 40 strains of Candida albicans at pH 7.2; method in brief: as §1
[10] = system: Candida; test: Tested in vitro for antifungal activity against Candida species. at pH 5.8 (percent of resistant species at 256 ug/mL)
Method in brief: (§4)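 Broth serial-dilution test in Sabouraud broth at pH 7.2 or 5.8, against 3 fresh clinical non-albicans isolates (two C. glabrata, one C. krusei). Inocula were 10³/mL, pre-grown 18 h at 37 °C. Compound was twofold-diluted over 0.25–256 µg/mL and read at 24 h, 37 °C for visible growth.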

[11] = system: Candida; test: Tested in vitro for antifungal activity against Candida species. at pH 5.8; method in brief: as §3
[12] = system: Candida; test: Tested in vitro for antifungal activity at pH 7.2 (percent of resistant species at 256 ug/mL)
Method in brief: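 Sabouraud broth serial-dilution test (0.25–256 µg/mL, 10³/mL inocula, 24 h at 37 °C), run at the stated pH on clinical isolates: 40 C. albicans and 3 Candida spp. (two C. glabrata, one C. krusei).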

[13] = system: Candida albicans; test: In vitro antifungal activity against 40 strains of Candida albicans at pH 7.2; (percent of resistant species at 256 ug/mL); method in brief: as §2
[14] = system: Candida; test: Tested in vitro for antifungal activity against Candida species. at pH 5.8 (range is from 4 to 16); method in brief: as §3
[15] = system: Candida albicans; test: In vitro antifungal activity against 40 strains of Candida albicans at pH 7.2; minimum inhibitory concentration (range is from 1 to 32); method in brief: as §1
[16] = system: Candida; test: Tested In vitro for antifungal activity against Candida species. at pH 7.2; (range is from 2 to 32); method in brief: as §3
[17] = system: Candida; test: Tested In vitro for antifungal activity against Candida species. at pH 7.2; (percent of resistant species at 256 ug/mL); method in brief: as §4
[18] = system: Candida albicans; test: In vitro antifungal activity against 40 strains of Candida albicans at pH 5.8; (range is from 0.25 to 64); method in brief: as §1
[19] = system: Candida; test: Tested In vitro for antifungal activity against Candida species. at pH 7.2; (range is from 8 to 128); method in brief: as §3
[20] = system: Candida albicans; test: In vitro antifungal activity against 40 strains of Candida albicans at pH 5.8; (range is from 2 to 128); method in brief: as §1
[21] = system: Candida; test: Tested in vitro for antifungal activity against Candida species. at pH 5.8 (range is from 16 to 256); method in brief: as §3
[22] = system: Candida albicans; test: In vitro antifungal activity against 40 strains of Candida albicans at pH 7.2; minimum inhibitory concentration (range is from 2 to 256); method in brief: as §1
[23] = system: Candida; test: Tested in vitro for antifungal activity against Candida species. at pH 5.8; value ranges from 256 to >256
Method in brief: (§5)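 Fresh clinical isolates (two C. glabrata, one C. krusei) were pre-grown 18 h at 37 °C in Sabouraud dextrose broth. Broth double-dilution was run in Sabouraud broth at pH 5.8 or 7.2 over 0.25–256 µg/mL from a DMSO/water stock, with 10³/mL inoculum.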

[24] = system: Candida albicans; test: In vitro antifungal activity against 40 strains of Candida albicans at pH 7.2; minimum inhibitory concentration ( range is from 32 to 128); method in brief: as §1
[25] = system: Candida; test: Tested In vitro for antifungal activity against Candida species. at pH 7.2; value ranges from 256 to >256; method in brief: as §3
[26] = system: Candida albicans; test: In vitro antifungal activity against 40 strains of Candida albicans at pH 5.8; value ranges from 128 to >256; method in brief: as §1
[27] = system: Candida; test: Tested in vitro for antifungal activity against Candida species. at pH 7.2; method in brief: as §5
[28] = system: Candida albicans; test: In vitro antifungal activity against 40 strains of Candida albicans at pH 7.2; minimum inhibitory concentration; value ranges from 128 to >256; method in brief: as §1
[29] = system: Candida; test: Tested in vitro for antifungal activity against Candida species. at pH 7.2; (percent of resistant species at 256 ug/mL); method in brief: as §4
[30] = system: Candida; test: Tested in vitro for antifungal activity against Candida species. at pH 5.8; (percent of resistant species at 256 ug/mL); method in brief: as §4
[31] = system: Candida; test: Tested in vitro for antifungal activity at pH 5.8; range is >250
Method in brief: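 Serial two-fold broth dilution was run in Sabouraud broth at pH 5.8 over 0.25–256 µg/mL, against clinical Candida isolates (40 C. albicans; 2 C. glabrata plus 1 C. krusei). Inoculum was 10³/mL after 18 h pre-culture at 37 °C. No visible growth versus a DMSO/water blank was read at 24 h, 37 °C; the range spans per-strain MICs.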

[32] = system: Candida albicans; test: In vitro antifungal activity against 40 strains of Candida albicans at pH 7.2; minimum inhibitory concentration value ranges from 128 to >256; method in brief: as §1
[33] = system: Candida albicans; test: In vitro antifungal activity against 40 strains of Candida albicans at pH 5.8; value ranges from 128 to >256.; method in brief: as §1

Sequence of Lanosterol 14-alpha demethylase (P10613 whole entry): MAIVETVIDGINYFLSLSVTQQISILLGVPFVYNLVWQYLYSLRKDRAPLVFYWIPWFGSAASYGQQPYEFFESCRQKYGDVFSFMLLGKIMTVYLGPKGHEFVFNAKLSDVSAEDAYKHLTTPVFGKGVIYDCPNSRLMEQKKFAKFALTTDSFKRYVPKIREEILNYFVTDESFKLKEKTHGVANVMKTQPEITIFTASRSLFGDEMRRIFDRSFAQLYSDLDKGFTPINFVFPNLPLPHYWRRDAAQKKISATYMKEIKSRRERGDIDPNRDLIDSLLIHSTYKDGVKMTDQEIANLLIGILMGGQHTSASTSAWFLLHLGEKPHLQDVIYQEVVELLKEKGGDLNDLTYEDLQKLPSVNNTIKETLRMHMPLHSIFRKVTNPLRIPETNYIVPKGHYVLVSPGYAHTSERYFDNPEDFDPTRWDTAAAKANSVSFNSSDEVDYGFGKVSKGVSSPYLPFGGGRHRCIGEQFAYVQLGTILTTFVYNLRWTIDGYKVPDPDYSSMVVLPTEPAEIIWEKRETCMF

SMILES	MIC [1] [µg/mL]	MIC50 [1] [µg/mL]	MIC90 [1] [µg/mL]	Resistance [2] [%]	MIC [6] [µg/mL]	MIC50 [6] [µg/mL]	MIC90 [6] [µg/mL]	Ratio [8]	MIC [9] [µg/mL]	MIC50 [9] [µg/mL]	MIC90 [9] [µg/mL]	MIC [11] [µg/mL]	MIC50 [11] [µg/mL]	MIC90 [11] [µg/mL]	Resistance [13] [%]	Resistance [10] [%]	Resistance [17] [%]	Range [26] [µg/mL]	MIC50 [27] [µg/mL]	MIC90 [27] [µg/mL]	also measured
Clc1ccc([C@H](c2c[nH]cc2-c2ccc(-c3ccccc3)cc2)n2ccnc2)c(Cl)c1	10.1 (≈ 22.6 µM)	8 (≈ 18 µM)	8 (≈ 18 µM)	0	90.6 (≈ 204 µM)	8 (≈ 18 µM)	256 (≈ 576 µM)	5.6	14.9 (≈ 33.5 µM)	8 (≈ 18 µM)	8 (≈ 18 µM)	53.3 (≈ 120 µM)	16 (≈ 36 µM)	128 (≈ 288 µM)	0						Range [3]: 64 µg/mL; Range [4]: 128 µg/mL; Range [5]: 128 µg/mL; Range [7]: 256 µg/mL; % R [10]: 0%; Resistance [12]: 0%
Clc1ccc([C@H](c2c[nH]cc2-c2ccc(-n3cccc3)cc2)n2ccnc2)c(Cl)c1	3.95 (≈ 9.12 µM)	2 (≈ 4.62 µM)	4 (≈ 9.23 µM)	0	14.1 (≈ 32.6 µM)	4 (≈ 9.23 µM)	32 (≈ 73.8 µM)	0.72	4.4 (≈ 10.2 µM)	2 (≈ 4.62 µM)	4 (≈ 9.23 µM)	9.3 (≈ 21.5 µM)	8 (≈ 18.5 µM)	16 (≈ 36.9 µM)	0	0	0				Range [14]: 16 µg/mL; Range [15]: 32 µg/mL; Range [16]: 32 µg/mL; Range [18]: 64 µg/mL
O=[N+]([O-])c1ccc(-c2c[nH]cc2[C@@H](c2ccc(Cl)cc2Cl)n2ccnc2)cc1	15 (≈ 36.4 µM)	8 (≈ 19.4 µM)	8 (≈ 19.4 µM)	0	56 (≈ 136 µM)	32 (≈ 77.4 µM)	128 (≈ 310 µM)	1.5	14.7 (≈ 35.6 µM)	8 (≈ 19.4 µM)	8 (≈ 19.4 µM)	133 (≈ 323 µM)	128 (≈ 310 µM)	256 (≈ 619 µM)	0	0	0				Range [19]: 128 µg/mL; Range [20]: 128 µg/mL; Range [21]: 256 µg/mL; Range [22]: 256 µg/mL
Nc1ccc(-c2c[nH]cc2[C@@H](c2ccc(Cl)cc2Cl)n2ccnc2)cc1	219 (≈ 572 µM)	> 256	> 256	80	256 (≈ 668 µM)	> 256	> 256	52	85 (≈ 222 µM)	> 256	> 256	256 (≈ 668 µM)	> 256	> 256	54	67	67	>128			Range [23]: >256 µg/mL; Range [24]: 128 µg/mL; Range [25]: >256 µg/mL
Clc1ccc(-c2c[nH]cc2[C@@H](c2ccc(Cl)cc2Cl)n2cnnc2)cc1	128 (≈ 317 µM)	> 256	> 256	94				49	165 (≈ 408 µM)	> 256	> 256		> 256	> 256	77			>256	> 256	> 256	Range [27]: >256 µg/mL; Range [28]: >256 µg/mL; Resistance [29]: 100%; Range [11]: >256 µg/mL; Resistance [30]: 100%
Clc1ccc(-c2c[nH]cc2[C@@H](c2ccc(Cl)cc2Cl)n2cncn2)cc1	209 (≈ 519 µM)	> 256	> 256	68				49	128 (≈ 317 µM)	> 256	> 256		> 256	> 256	97				> 256	> 256	Range [31]: >256 µg/mL; Range [27]: >256 µg/mL; Range [32]: >256 µg/mL; Resistance [29]: 100%; Range [33]: >256 µg/mL; Resistance [30]: 100%

Reference: ChEMBL document CHEMBL1135477, “Antifungal agents. 10. New derivatives of 1-[(aryl)[4-aryl-1H-pyrrol-3-yl]methyl]-1H-imidazole, synthesis, anti-candida activity, and quantitative structure-analysis relationship studies” (J Med Chem, 2002)
